Values joined by “and” are separate entries in the source; they are usually repeats but may differ in a detail not shown here. Equal entries are not always repeated. “Also recorded” adds a separate entry of the source.
Columns and labels:
[1] = Chemical stability of the inhibitors; assay type: physicochemical; settings: compound not in complex with HPPK
HPPK [2] = target: HPPK (Escherichia coli, UniProt P26281); experiment: Fluorometric titration of HPPK with inhibitor; assay type: binding, E. coli; settings: ratio of Kd values, 19 versus 17
Method in brief: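 Fluorescence titration of HPPK (initial 10 μM) with inhibitor dissolved in DMSO, added as aliquots from a 500 μM stock. Excitation/emission 420/450 nm or 450/480 nm depending on compound; slits 1 and 4 nm. Kd from nonlinear least-squares fit of fluorescence change to a quadratic single-site binding equation using total enzyme and total inhibitor concentrations.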

E. coli HPPK = E. coli HPPK (Escherichia coli, UniProt P26281); experiment: HPPK enzyme inhibition assay with [α-32P]-ATP; assay type: biochemical; settings: ratio of IC50 values, 19 versus 17
HPPK [3] = settings: cited from earlier work

Chain of HPPK (Escherichia coli, UniProt P26281) (P26281 whole entry): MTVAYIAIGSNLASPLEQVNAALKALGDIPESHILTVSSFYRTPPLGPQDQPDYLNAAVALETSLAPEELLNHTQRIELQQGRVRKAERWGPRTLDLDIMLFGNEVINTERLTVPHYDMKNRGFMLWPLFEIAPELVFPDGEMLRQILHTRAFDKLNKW
Chain of E. coli HPPK (P26281 whole entry): as above

Nc1nc2ncc(CNCCN3CCC(SC[C@H]4O[C@@H](n5cnc6c(N)ncnc65)[C@H](O)[C@@H]4O)CC3)nc2c(=O)[nH]1 [Compound 17, 2-amino-6-[(2-{4-[5-(6-amino-purin-9-yl)-3,4-dihydroxy-tetrahydro-furan-2-ylmethylsulfanyl]-piperidin-1-yl}-ethylamino)-methyl]-3H-pteridin-4-one]
chemical stability [1]: stable

CC1(C)Nc2nc(N)[nH]c(=O)c2N=C1CNCCN1CCC(SCC2OC(n3cnc4c(N)ncnc43)C(O)C2O)CC1 (centres unmarked) [Compound 18, 2-amino-6-[(2-{4-[5-(6-amino-purin-9-yl)-3,4-dihydroxy-tetrahydro-furan-2-ylmethylsulfanyl]-piperidin-1-yl}-ethylamino)-methyl]-7,7-dimethyl-7,8-dihydro-3H pteridin-4-one]
chemical stability [1]: not stable; also recorded: tends to degrade

CC1(C)Nc2nc(N)[nH]c(=O)c2N=C1C(=O)NCCN1CCC(SC[C@H]2O[C@@H](n3cnc4c(N)ncnc43)[C@H](O)[C@@H]2O)CC1 [Compound 19, 2-amino-7,7-dimethyl-4-oxo-3,4,7,8-tetrahydro-pteridine-6-carboxylic acid (2-{4-[5-(6-amino-purin-9-yl)-3,4-dihydroxy-tetrahydro-furan-2-ylmethylsulfanyl]-piperidin-1-yl}-ethyl)-amide]
increased binding affinity over 17 (HPPK [2]): 60 fold and ~ 60 fold | increased inhibition ability over 17 (E. coli HPPK): 30 fold | chemical stability [1]: stable

Nc1nc2c(c(=O)[nH]1)N=C(CO)CN2 [HP, 6-hydroxymethyl-7,8-dihydropterin]
Kd for the binding of HP to ligand-free HPPK (HPPK [3]): mM range | Kd for the binding of HP to the HPPK MgATP complex (HPPK [3]): sub-μM range

Nc1ncnc2c1ncn2[C@@H]1O[C@H](COP(=O)(O)OP(=O)(O)OP(=O)(O)O)[C@@H](O)[C@H]1O [MgATP]
Kd (HPPK [3]; read-out: Kd for the binding of MgATP to HPPK): 2.6 to 4.5 µM

From publication PMC3257516 (Bioorganic & medicinal chemistry, 2011)
